Laboratory results published in ChEMBL document CHEMBL3596134 (J Med Chem, 2015).
One block for each molecule: values may come before it.

How the values were obtained:
[1] = Oral bioavailability in guinea pig at 30 mg/kg; assay type: ADME, organism-based, Cavia porcellus; details: in vivo
[2] = Oral bioavailability in guinea pig at 10 mg/kg; assay type: ADME, organism-based, Cavia porcellus; details: in vivo
Procedure, shortened: (§1)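 Single iv and oral dosing in rat, guinea pig or dog; iv and po given as solutions in wellsolve/H2O 1/9 with NaOH (2 equiv). Animals fasted before oral dosing; noncrossover design, n = 3. Plasma protein-precipitated with acetonitrile/ethanol (70/30) and assayed by HPLC/MS/MS with negative-ion ionization. Noncompartmental analysis; F from mean po AUC over mean iv AUC.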

[3] = Oral bioavailability in rat at 10 mg/kg; assay type: ADME, organism-based; details: in vivo; procedure, shortened: as §1
[4] = Half life in rat at 1 mg/kg, iv; assay type: ADME, organism-based; details: in vivo; procedure, shortened: as §1
[5] = Half life in guinea pig at 1 mg/kg, iv; assay type: ADME, organism-based, Cavia porcellus; details: in vivo; procedure, shortened: as §1
[6] = Half life in dog at 1 mg/kg, iv; assay type: ADME, organism-based, Canis lupus familiaris; details: in vivo; procedure, shortened: as §1
[7] = Clearance in rat at 1 mg/kg, iv; assay type: ADME, organism-based; details: in vivo; procedure, shortened: as §1
[8] = Clearance in guinea pig at 1 mg/kg, iv; assay type: ADME, organism-based, Cavia porcellus; details: in vivo; procedure, shortened: as §1
[9] = Clearance in dog at 1 mg/kg, iv; assay type: ADME, organism-based, Canis lupus familiaris; details: in vivo; procedure, shortened: as §1
[10] = Volume of distribution at steady state in rat at 1 mg/kg, iv and 3 mg/kg, po; assay type: ADME, organism-based; details: in vivo, read-out: Vdss
Procedure, shortened: (§2)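 Single iv and oral doses were given as solutions in wellsolve/H2O 1/9 with 2 equiv NaOH. Animals were fasted before oral dosing, in a noncrossover design with n = 3. Plasma was protein-precipitated with acetonitrile/ethanol 70/30 and analysed by HPLC/MS/MS (negative-ion Turbo IonSpray). Parameters were derived by noncompartmental analysis and reported as mean ± SD.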

[11] = Volume of distribution at steady state in guinea pig at 1 mg/kg, iv and 10 mg/kg, po; assay type: ADME, organism-based, Cavia porcellus; details: in vivo, read-out: Vdss
[12] = Volume of distribution at steady state in dog at 1 mg/kg, iv and 1 mg/kg, po; assay type: ADME, organism-based, Canis lupus familiaris; details: in vivo, read-out: Vdss; procedure, shortened: as §2
[13] = AUC in rat at 3 mg/kg, po; assay type: ADME, organism-based; details: in vivo; procedure, shortened: as §1
[14] = AUC in guinea pig at 10 mg/kg, po; assay type: ADME, organism-based, Cavia porcellus; details: in vivo; procedure, shortened: as §1
[15] = (§3) AUC in dog at 1 mg/kg, po; assay type: ADME, organism-based, Canis lupus familiaris; details: in vivo; procedure, shortened: as §1
[16] = Oral bioavailability in rat at 3 mg/kg; assay type: ADME, organism-based; details: in vivo; procedure, shortened: as §1
[17] = Oral bioavailability in dog at 1 mg/kg; assay type: ADME, organism-based, Canis lupus familiaris; details: in vivo; procedure, shortened: as §1
[18] = Drug uptake in lung of guinea pig measured over 24 hrs; assay type: ADME, tissue-based, Cavia porcellus; details: read-out: Drug uptake
Procedure, shortened: (§4)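 Lungs homogenized in saline; homogenate digested in 2 mol/L NaOH at 60 °C for 3 h, then diluted 50-fold in PBS. Protein measured by BCA. Compound measured by negative-ion HPLC/MS/MS after ethanol precipitation and expressed as ng/g protein. Plasma and lung values given as mean with SD, n = 4.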

[19] = Plasma concentration in guinea pig measured over 24 hrs; assay type: ADME, Cavia porcellus; procedure, shortened: as §4
[20] = Ratio of drug level in lung to plasma in guinea pig measured over 24 hrs; assay type: ADME, Cavia porcellus; details: lung and plasma
Procedure, shortened: (§5)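 Guinea pigs were dosed orally. Lungs were homogenized in saline, digested in 2 mol/L NaOH at 60 °C for 3 h, diluted 50-fold in PBS, and assayed for protein by BCA. Drug in lung was quantified by HPLC/MS/MS (negative-ion) after ethanol precipitation and expressed as ng/g protein. Plasma was assayed after acetonitrile/ethanol precipitation. Kp is the lung:plasma concentration ratio.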

[21] = Stability of the compound in ambient light; assay type: physicochemical
[22] = AUC in guinea pig at 0.2 mg/kg, iv and 1 mg/kg, po administered as cassette dosing; assay type: ADME, organism-based, Cavia porcellus; details: in vivo
[23] = Oral bioavailability in guinea pig at 1 mg/kg administered as cassette dosing; assay type: ADME, organism-based, Cavia porcellus; details: in vivo
Procedure, shortened: (§6)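 Guinea pig cassette dosing of five compounds per solution, 0.2 mg/kg iv and 1 mg/kg po. Vehicle wellsolve/H2O 5/95 with NaOH (1.2 equiv). Animals fasted before oral dosing; noncrossover design, n = 3. Plasma protein-precipitated with acetonitrile/ethanol (70/30) and assayed by negative-ion HPLC/MS/MS. Noncompartmental analysis; F from mean AUCs.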

[24] = Stability of the compound in H2SO4/DME/H2O at 50 degC measured for 24 hrs; assay type: physicochemical
Procedure, shortened: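 Compound was held in 1 mol/L H2SO4 in DME/H2O at 50 °C for 24 h and checked for degradation.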

[25] = Stability of the compound in NaOH/DME/EtOH/H2O at 50 degC measured for 24 hrs; assay type: physicochemical
Procedure, shortened: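 Compound was held in 1 mol/L NaOH in DME/EtOH/H2O at 50 °C for 24 h and checked for degradation.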

Canis familiaris [26] = assay: as §3; assay type: ADME, organism-based, Canis lupus familiaris; details: in vivo; procedure, shortened: as §1
[27] = Half life in guinea pig at 0.2 mg/kg, iv administered as cassette dosing; assay type: ADME, organism-based, Cavia porcellus; details: in vivo; procedure, shortened: as §6
[28] = Clearance in rat at 1 mg/kg, iv and 1 mg/kg, po; assay type: ADME, organism-based; details: in vivo; procedure, shortened: as §1
[29] = Clearance in rat at 0.2 mg/kg, iv and 1 mg/kg, po administered as cassette dosing; assay type: ADME, organism-based; details: in vivo
[30] = Volume of distribution at steady state in rat at 1 mg/kg, iv and 1 mg/kg, po; assay type: ADME, organism-based; details: in vivo, read-out: Vdss; procedure, shortened: as §2
[31] = Volume of distribution at steady state in rat at 0.2 mg/kg, iv and 1 mg/kg, po administered as cassette dosing; assay type: ADME, organism-based; details: in vivo, read-out: Vdss
[32] = Cmax in rat at 1 mg/kg, po; assay type: ADME, organism-based; parameters: dose 1 mg/kg, route oral; details: in vivo; procedure, shortened: as §1
[33] = Cmax in guinea pig at 1 mg/kg, po administered as cassette dosing; assay type: ADME, organism-based, Cavia porcellus; parameters: dose 1 mg/kg, route oral; details: in vivo; procedure, shortened: as §6
[34] = Cmax in dog at 1 mg/kg, po; assay type: ADME, organism-based, Canis lupus familiaris; parameters: dose 1 mg/kg, route oral; details: in vivo; procedure, shortened: as §1
[35] = AUC in rat at 1 mg/kg, po; assay type: ADME, organism-based; details: in vivo; procedure, shortened: as §1
[36] = AUC in guinea pig at 1 mg/kg, po administered as cassette dosing; assay type: ADME, organism-based, Cavia porcellus; details: in vivo
[37] = Oral bioavailability in rat at 1 mg/kg; assay type: ADME, organism-based; details: in vivo; procedure, shortened: as §1
Canis familiaris [38] = assay: Oral bioavailability in dog at 1 mg/kg administered as cassette dosing; assay type: ADME, organism-based, Canis lupus familiaris; details: in vivo
[39] = Plasma concentration in guinea pig at 0.3 mg/kg, po measured over 7 days; assay type: ADME, organism-based, Cavia porcellus; procedure, shortened: as §4
[40] = Plasma concentration in guinea pig at 3 mg/kg, po measured over 7 days; assay type: ADME, organism-based, Cavia porcellus; procedure, shortened: as §4
[41] = Drug uptake in lung of guinea pig at 0.3 mg/kg, po measured over 7 days; assay type: ADME, organism-based, Cavia porcellus; details: read-out: Drug uptake; procedure, shortened: as §4
[42] = Drug uptake in lung of guinea pig at 3 mg/kg, po measured over 7 days; assay type: ADME, organism-based, Cavia porcellus; details: read-out: Drug uptake; procedure, shortened: as §4
[43] = Ratio of drug level in lung to plasma in guinea pig at 3 mg/kg, po measured over 7 days; assay type: ADME, organism-based, Cavia porcellus; details: lung and plasma; procedure, shortened: as §5
[44] = Ratio of drug level in lung to plasma in guinea pig at 0.3 mg/kg, po measured over 7 days; assay type: ADME, organism-based, Cavia porcellus; details: lung and plasma; procedure, shortened: as §5

bioavailability [1]: 2.8%
SMILES: O=C(O)CCCN1CC(C(=O)O)Oc2c(NC(=O)c3ccc(OCCCCc4ccccc4)cc3)cccc21 (stereo not drawn)

bioavailability [2]: 26%
SMILES: O=C(O)CCCn1cc(CC(=O)O)c2c(/C=C/c3ccc(OCCCCOc4ccccc4)cc3)cccc21

bioavailability [2]: 12%
bioavailability [3]: 66%
SMILES: O=C(O)CCCc1cn(CC(=O)O)c2c(/C=C/c3ccc(OCCCCOc4ccccc4)cc3)cccc12

bioavailability [2]: 11%
half-life [4]: 8.9 h
half-life [5]: 5.3 h
half-life [6]: 4.7 h
clearance [7]: 1.1 mL/min/kg
clearance [8]: 1.8 mL/min/kg
clearance [9]: 5.5 mL/min/kg
Vd [10]: 0.3 L/kg
Vd [11]: 0.23 L/kg
Vd [12]: 0.38 L/kg
AUC [13]: 39000 ng·h/mL
AUC [14]: 10000 ng·h/mL
AUC [15]: 650 ng·h/mL
bioavailability [16]: 56%
bioavailability [17]: 21%
concentration at 24 h [18]: 253 ng/g
concentration at 24 h [19]: 16 ng/mL
Kp at 24 h [20]: 15
Stability [21]: Unstable
SMILES: Cc1c(Cl)cccc1CCCCOc1ccc(/C=C/c2cccc3c(CCCC(=O)O)c(C)n(CC(=O)O)c23)cc1

AUC [22]: 10500 ng·h/mL
bioavailability [23]: 66%
Stability [24]: Stable
Stability [25]: Stable
Stability [21]: Stable
SMILES: Cc1c(Cl)cccc1CCCCOc1ccc(C#Cc2cccc3c(CCCC(=O)O)c(C)n(CCCC(=O)O)c23)cc1

AUC [22]: 3400 ng·h/mL
bioavailability [23]: 52%
SMILES: Cc1c(Cl)cccc1CCCCOc1ccc(C#Cc2ccc(F)c3c(CCCC(=O)O)c(C)n(CCCC(=O)O)c23)cc1

half-life [4]: 9.6 h
half-life [6]: 7.6 h
Vd [12]: 0.14 L/kg
AUC (Canis familiaris [26]): 28200 ng·h/mL
bioavailability [23]: 56%
half-life [27]: 7.1 h
clearance [28]: 0.68 mL/min/kg
clearance [29]: 1.1 mL/min/kg
Vd [30]: 0.24 L/kg
Vd [31]: 0.31 L/kg
Cmax [32]: 1190 ng/mL
Cmax [33]: 1010 ng/mL
Cmax [34]: 3690 ng/mL
AUC [35]: 9330 ng·h/mL
AUC [36]: 8510 ng·h/mL
bioavailability [37]: 35%
F (Canis familiaris [38]): 51%
concentration at 168 h [39]: 8.7 ng/mL
concentration at 168 h [40]: 83 ng/mL
concentration at 168 h [41]: 267 ng/g
concentration at 168 h [42]: 573 ng/g
Kp at 168 h [43]: 8
Kp at 168 h [44]: 30
SMILES: Cc1c(F)cccc1CCCCOc1ccc(C#Cc2ccc(F)c3c(CCCC(=O)O)c(C)n(CCCC(=O)O)c23)cc1
